{"data": "Measured values gathered from unrelated publications", "target": "Discoidin domain-containing receptor 2 (DDR2, Homo sapiens, UniProt Q16832)", "note": "Lines come from different studies, so protocols differ."}
{"SMILES": "N#CCCc1ccc2c(c1)-c1[nH]c3ccc([N+](=O)[O-])cc3c1CC(=O)N2", "read-out": "cell-free assay", "concentration": "0.5 µM", "measurement": "remaining signal", "value": "105%"}
{"SMILES": "CNC(=O)c1cc2c(Oc3ccc(NC(=O)C4(C(=O)Nc5ccc(F)cc5)CC4)cc3)ccnc2cc1OC", "read-out": "enzyme activity", "action": "inhibitor", "method": "radiometric", "concentration": "1 µM", "measurement": "inhibition", "value": "104%"}
{"SMILES": "Cc1ccc(NC(=O)c2ccc(C)c(C(F)(F)F)c2)cc1C#Cc1nn(C2CCC(O)CC2)c2ncnc(N)c12 (stereo not drawn)", "read-out": "cell-free assay", "concentration": "10 µM", "measurement": "remaining signal", "value": "16%"}
{"SMILES": "CO[C@H]1CC[C@H](CNc2ccc(S(=O)(=O)NC(=O)c3ccc(N4CCN(CC5=C(c6ccc(Cl)cc6)CC(C)(C)CC5)CC4)cc3Oc3cnc4[nH]ccc4c3)cc2[N+](=O)[O-])CC1", "read-out": "cell-free assay", "method": "competition with immobilised ligand", "concentration": "1 µM", "measurement": "remaining binding", "value": "100%"}
{"SMILES": "COc1cc2nccc(Oc3ccc(NC(=O)c4c5n(n(-c6ccc(F)cc6)c4=O)CCCC5)cc3)c2cc1OC", "read-out": "enzyme activity", "action": "inhibitor", "concentration": "0.1 µM", "measurement": "inhibition", "value": "20%"}
{"SMILES": "CNC(=O)c1cc(Oc2ccc(NC(=O)Nc3ccc(Cl)c(C(F)(F)F)c3)cc2)ccn1", "read-out": "enzyme activity", "action": "inhibitor", "concentration": "10 µM", "measurement": "inhibition", "value": "111%"}
{"SMILES": "COc1cc(Nc2cnc(C#N)c(O[C@H](C)CN(C)C)n2)ncc1-c1cnn(C)c1", "read-out": "enzyme activity", "action": "inhibitor", "method": "radiometric", "concentration": "1 µM", "measurement": "remaining activity", "value": "95%"}
{"SMILES": "Cc1cc(NC(=O)c2cccc3cc(-c4cccc5[nH]nc(N)c45)ccc23)ccc1F", "read-out": "enzyme activity", "action": "inhibitor", "concentration": "0.1 µM", "measurement": "activity vs control", "value": "60%"}
{"SMILES": "CCCOc1ccc(OC)c(F)c1C(=O)c1ccc(C(=O)N[C@@H]2CNC[C@H]2NC(=O)c2ccc3[nH]ncc3c2)cc1", "read-out": "enzyme activity", "action": "inhibitor", "concentration": "10 µM", "measurement": "remaining activity", "value": "103%"}
{"SMILES": "C[C@@H]1CN(c2cc(-c3n[nH]c4ccc(OC5(C)CC5)cc34)ncn2)C[C@H](C)O1", "read-out": "cell-free assay", "method": "competition with immobilised ligand", "concentration": "0.1 µM", "measurement": "remaining binding", "value": "82%"}
{"SMILES": "Cc1[nH]c(/C=C2\\C(=O)Nc3ccc(F)cc32)c(C)c1C(=O)N[C@H]1CCN(C(=O)N(C)C)C1", "read-out": "enzyme activity", "action": "inhibitor", "concentration": "0.1 µM", "measurement": "remaining activity", "value": "113%"}
{"SMILES": "C=CC(=O)Nc1cc(Nc2nccc(Nc3cc(Cl)c(F)cc3C(C)(C)O)n2)c(OC)cc1N1CC[C@@H](N(C)C)C1", "read-out": "enzyme activity", "action": "inhibitor", "concentration": "1 µM", "measurement": "inhibition", "value": "1%"}
{"SMILES": "CN(C)c1ncnc(-c2ccc3nc(Nc4cc(CN5CCN(C(=O)CC(F)(F)F)CC5)ccn4)[nH]c3c2)c1Cl", "read-out": "cell-free assay", "method": "competition with immobilised ligand", "concentration": "1 µM", "measurement": "remaining binding", "value": "71%"}
{"SMILES": "CCN(CC)CCNC(=O)c1c(C)[nH]c(/C=C2\\C(=O)Nc3ccc(F)cc32)c1C", "read-out": "enzyme activity", "action": "inhibitor", "concentration": "0.1 µM", "measurement": "remaining activity", "value": "101%"}
{"SMILES": "O=C(Nc1cnn(-c2csc(C(=O)NC3COC3)c2)c1)Nc1c(F)cccc1Cl", "read-out": "enzyme activity", "action": "inhibitor", "concentration": "5 µM", "measurement": "remaining activity", "value": "96.6%"}
{"SMILES": "O=C(NCc1ncc(C(F)(F)F)cc1Cl)c1ccc2c(c1)C1(CCS(=O)(=O)CC1)[C@H](C1CC1)N2S(=O)(=O)c1ccc(F)cc1", "read-out": "cell-free assay", "method": "competition with immobilised ligand", "concentration": "1 µM", "measurement": "remaining binding", "value": "78%"}
{"SMILES": "CCN(CC)CCNC(=O)c1c(C)[nH]c(/C=C2\\C(=O)Nc3ccc(F)cc32)c1C", "read-out": "enzyme activity", "action": "inhibitor", "concentration": "0.3 µM", "measurement": "inhibition", "value": "-8%"}
{"SMILES": "Nc1ncnc2occ(-c3ccc(NC(=O)Nc4cc(C(F)(F)F)ccc4F)cc3)c12", "read-out": "cell-free assay", "concentration": "20 µM", "measurement": "remaining signal", "value": "1.4%"}
{"SMILES": "O=C(NC[C@@H]1[C@H]2CN(C(=O)OCc3cc(C(F)(F)F)cc(C(F)(F)F)c3)C[C@@H]12)c1ccc2[nH]nnc2c1", "read-out": "cell-free assay", "method": "competition with immobilised ligand", "concentration": "1 µM", "measurement": "remaining binding", "value": "82%"}
{"SMILES": "CC(C)(C)c1nc2c(s1)c1nc(N)ncc1c1ccc(NS(=O)(=O)c3c(F)cccc3F)c(F)c12", "read-out": "enzyme activity", "action": "inhibitor", "method": "radiometric", "concentration": "1 µM", "measurement": "remaining activity", "value": "69%"}
{"SMILES": "CCC(=O)N[C@H]1CC[C@@H](C(=O)N(C)c2ccc(-c3nc4ccccc4o3)cc2)C1", "read-out": "cell-free assay", "method": "competition with immobilised ligand", "concentration": "1 µM", "measurement": "remaining binding", "value": "100%"}
{"SMILES": "Cc1cnc(NC2CCOCC2)nc1-n1cnc(C(=O)NC(CN)c2cc(F)cc(Cl)c2)c1 (stereo not drawn)", "read-out": "enzyme activity", "action": "inhibitor", "method": "radiometric", "concentration": "1 µM", "measurement": "remaining activity", "value": "102%"}
{"SMILES": "Cc1cc(NC(=O)c2cccc(S(F)(F)(F)(F)F)c2)cc(-n2ccn3nc(-c4cccnc4)cc23)c1", "read-out": "cell-free assay", "method": "competition with immobilised ligand", "concentration": "1 µM", "measurement": "remaining binding", "value": "18.2%"}
{"SMILES": "O=C1Nc2ccc(Cl)cc2C1=Cc1cc(Cl)c(O)c(Cl)c1", "read-out": "cell-free assay", "concentration": "0.5 µM", "measurement": "remaining signal", "value": "85.8%"}
